In ChEMBL document CHEMBL2417386, “Novel conjugated quinoline-indoles compromise Plasmodium falciparum mitochondrial function and show promising antimalarial activity” (J Med Chem, 2013):

Assays:
Plasmodium falciparum [1] = experiment: Antimalarial activity against mid to late trophozoite stage of Plasmodium falciparum 3D7 infected in RBC assessed as nonviable parasite at 15 uM after 0.5 hrs by SYTO 61 staining-based flow cytometric analysis relative to untreated control; assay type: functional
Plasmodium falciparum [2] = experiment: Gametocytocidal activity against synchronous stage 4 to 5 of transgenic Plasmodium falciparum NF54 gametocyte harboring pfs16 promoter assessed as parasite viability after 72 hrs by MitoTracker Red CMXRos-based assay; assay type: functional, organism-based; settings: NF54, 72 h
Plasmodium falciparum [3] = experiment: Gametocytocidal activity against synchronous stage 1 to 3 of transgenic Plasmodium falciparum NF54 gametocyte harboring pfs16 promoter assessed as parasite viability after 72 hrs by luciferase reporter gene assay; assay type: functional, organism-based; settings: NF54, 72 h
[4] = Inhibition of beta-hematin formation after 24 hrs by spectrophotometric analysis in presence of nonidet P40; assay type: functional
[5] = Dissociation constant, pKa of the compound at 50 uM by spectrophotometric analysis; assay type: physicochemical
[6] = Selectivity index, ratio of IC50 for HEK293 cells to IC50 for Plasmodium falciparum 3D7 after 72 hrs; assay type: toxicity, cell-based; settings: human, read-out: Ratio IC50
Outline: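 Parasite (3D7) viability assay and HEK293 viability assay, each with a 72 h exposure. Index taken as the ratio of the IC50 values, HEK293 over 3D7.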

Plasmodium falciparum [7] = experiment: Antimalarial activity against Plasmodium falciparum K1 infected in RBC assessed as growth inhibition after 48 hrs by SYBR Green-I fluorescence assay; assay type: functional, organism-based; settings: K1, 48 h
Outline: (§1)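 Parasite-infected red cells exposed to compound for 48 h; growth read by SYBR Green-I fluorescence; IC50 derived. Where a ± is given, it is the standard deviation of three individual experiments.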

Plasmodium falciparum [8] = experiment: Antimalarial activity against Plasmodium falciparum 3D7 infected in RBC assessed as growth inhibition after 48 hrs by SYBR Green-I fluorescence assay; assay type: functional, organism-based; settings: 3D7, 48 h; outline: as §1
Plasmodium falciparum [9] = experiment: Antimalarial activity against mid to late trophozoite stage of Plasmodium falciparum 3D7 infected in RBC assessed as abnormal mitochondria at 0.6 uM after 0.5 hrs by MitoTracker Red CMXRos-based fluorescence microscopic analysis relative to untreated control; assay type: functional
Plasmodium falciparum [10] = experiment: Antimalarial activity against mid to late trophozoite stage of Plasmodium falciparum 3D7 infected in RBC assessed as abnormal mitochondria at 3 uM after 0.5 hrs by MitoTracker Red CMXRos-based fluorescence microscopic analysis relative to untreated control; assay type: functional
Plasmodium falciparum [11] = experiment: Antimalarial activity against mid to late trophozoite stage of Plasmodium falciparum 3D7 infected in RBC assessed as abnormal mitochondria at 15 uM after 0.5 hrs by MitoTracker Red CMXRos-based fluorescence microscopic analysis relative to untreated control; assay type: functional
Plasmodium falciparum [12] = experiment: Antimalarial activity against mid to late trophozoite stage of Plasmodium falciparum 3D7 infected in RBC assessed as nonviable parasite at 0.6 uM after 0.5 hrs by SYTO 61 staining-based flow cytometric analysis relative to untreated control; assay type: functional
Plasmodium falciparum [13] = experiment: Antimalarial activity against mid to late trophozoite stage of Plasmodium falciparum 3D7 infected in RBC assessed as nonviable parasite at 3 uM after 0.5 hrs by SYTO 61 staining-based flow cytometric analysis relative to untreated control; assay type: functional

Work on `Nc1cc(/C=C/c2c[nH]c3ccccc23)nc2ccccc12` yielded an Activity (Plasmodium falciparum [1]) of 88%, an IC50 (Plasmodium falciparum [2]) of 1.4 µM and an IC50 (Plasmodium falciparum [3]) of 0.37 µM. The IC50 [4] was greater than 4000 µM, the pKa at 50 µM [5] was 9.5 and the selectivity ratio at 72 h [6] was 79. It also gave an IC50 (Plasmodium falciparum [7]) of 0.39 µM, an IC50 (Plasmodium falciparum [8]) of 0.2 µM and an Activity (Plasmodium falciparum [9]) of 27%. For the same compound, the Activity (Plasmodium falciparum [10]) was 66%, the Activity (Plasmodium falciparum [11]) was 93% and the Activity (Plasmodium falciparum [12]) was 46%. The Activity (Plasmodium falciparum [13]) was 77%.
